{"source": "ChEMBL document CHEMBL2040734", "about": "“Benzothiazoles: search for anticancer agents” (2012)", "format_in_all_cases": "functional", "key": {"NCI-H522": {"system": "NCI-H522", "assay": "Cytotoxicity against human NCI-H522 cells assessed as cell growth at 10 uM after 48 hrs by sulforhodamine B assay", "details": "NCI-H522, 48 h, read-out: Activity"}, "CCRF-CEM": {"system": "CCRF-CEM", "assay": "Cytotoxicity against human CCRF-CEM cells at 0.01 uM after 48 hrs by sulforhodamine B assay", "outline": "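CCRF-CEM suspension leukemia cells in RPMI 1640 with 5% FBS and 2 mM L-glutamine, plated 24 h before dosing. Five concentrations (0.01–100 µM) were applied from a DMSO stock for 48 h at 37 °C. Settled cells were fixed with 80% TCA (final 16%) and stained with SRB, with read-out at 515 nm. Percent growth was derived from time-zero and control absorbances.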"}, "SK-MEL-28": {"system": "SK-MEL-28", "assay": "Cytotoxicity against human SK-MEL-28 cells assessed as cell growth at 0.01 uM after 48 hrs by sulforhodamine B assay", "details": "SK-MEL-28, 48 h, read-out: Activity"}, "A549": {"system": "A549", "assay": "Cytotoxicity against human A549 cells assessed as cell growth at 100 uM after 48 hrs by sulforhodamine B assay", "details": "A549, 48 h, read-out: Activity", "outline": "(§1)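 NCI-60 five-dose screen. Cells were grown in RPMI 1640 with 5% FBS and 2 mM L-glutamine and preincubated 24 h. Compound (DMSO stock) was tested at 0.01, 0.1, 1, 10 and 100 µM for 48 h at 37 °C. Cells were fixed in situ with cold TCA (final 10%) and stained with 0.4% SRB. A515 was read, and percent growth was calculated against time-zero and control plates.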"}, "NCI-H23": {"system": "NCI-H23", "assay": "Cytotoxicity against human NCI-H23 cells assessed as cell growth at 10 '-5 M after 48 hrs by sulforhodamine B assay", "details": "NCI-H23, 48 h, read-out: Activity"}, "OVCAR-5": {"system": "OVCAR-5", "assay": "Cytotoxicity against human OVCAR5 cells assessed as cell growth at 0.1 uM after 48 hrs by sulforhodamine B assay", "details": "OVCAR-5, 48 h, read-out: Activity"}, "MDA-MB-231": {"system": "MDA-MB-231", "assay": "Cytotoxicity against human MDA-MB-231 cells assessed as cell growth at 10 '-5 M after 48 hrs by sulforhodamine B assay", "details": "MDA-MB-231, 48 h, read-out: Activity"}, "SW-620": {"system": "SW-620", "assay": "Cytotoxicity against human SW620 cells assessed as cell growth at 1 uM after 48 hrs by sulforhodamine B assay", "details": "SW-620, 48 h, read-out: Activity"}, "MCF7": {"system": "MCF7", "assay": "Cytotoxicity against human MCF7 cells assessed as cell growth at 0.01 uM after 48 hrs by sulforhodamine B assay", "details": "MCF7, 48 h, read-out: Activity"}, "HL-60(TB) [1]": {"system": "HL-60(TB)", "assay": "Cytotoxicity against human HL-60(TB) cells assessed as cell growth at 0.1 uM after 48 hrs by sulforhodamine B assay", "details": "HL-60, 48 h, read-out: Activity", "outline": "(§2)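 NCI five-dose screen on the HL-60(TB) leukaemia line, grown in RPMI 1640 with 5% FBS and 2 mM L-glutamine and plated for 24 h before dosing. DMSO stocks were diluted in medium. Cells were exposed 48 h at 37 °C, then settled cells were fixed in 16% TCA (final) and stained with SRB, absorbance 515 nm. Percent growth = (Ti−Tz)/(C−Tz)×100, or (Ti−Tz)/Tz×100 when Ti<Tz.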"}, "SF-295": {"system": "SF-295", "assay": "Cytotoxicity against human SF295 cells assessed as cell growth at 1 uM after 48 hrs by sulforhodamine B assay", "details": "SF-295, 48 h, read-out: Activity"}, "OVCAR-4": {"system": "OVCAR-4", "assay": "Cytotoxicity against human OVCAR4 cells assessed as cell growth at 10 '-5 M after 48 hrs by sulforhodamine B assay", "details": "OVCAR-4, 48 h, read-out: Activity"}, "HT-29": {"system": "HT-29", "assay": "Cytotoxicity against human HT-29 cells assessed as cell growth at 0.1 uM after 48 hrs by sulforhodamine B assay", "details": "HT-29, 48 h, read-out: Activity", "outline": "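Five-dose NCI panel run at 0.01, 0.1, 1, 10 and 100 µM. Cells were in RPMI 1640 with 5% FBS and 2 mM L-glutamine, seeded at 5000–40,000 cells/well and pre-incubated 24 h. Drug was diluted from a DMSO stock into medium with 50 µg/ml gentamicin. Exposure was 48 h at 37 °C, 5% CO2. Cells were fixed with cold TCA and stained with 0.4% SRB, read at 515 nm. Percent growth came from time-zero, control and test absorbances.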"}, "SNB-19": {"system": "SNB-19", "assay": "Cytotoxicity against human SNB19 cells assessed as cell growth at 0.01 uM after 48 hrs by sulforhodamine B assay", "details": "SNB-19, 48 h, read-out: Activity"}, "SR": {"system": "SR", "assay": "Cytotoxicity against human SR cells assessed as cell growth at 0.01 uM after 48 hrs by sulforhodamine B assay", "details": "read-out: Activity"}, "MDA-MB-435": {"system": "MDA-MB-435", "assay": "Cytotoxicity against human MDA-MB-435 cells assessed as cell growth at 0.01 uM after 48 hrs by sulforhodamine B assay", "details": "MDA-MB-435, 48 h, read-out: Activity"}, "COLO 205": {"system": "COLO 205", "assay": "Cytotoxicity against human COLO205 cells assessed as cell growth at 10 uM after 48 hrs by sulforhodamine B assay", "details": "COLO 205, 48 h, read-out: Activity", "outline": "as §1"}, "HL-60(TB) [2]": {"system": "HL-60(TB)", "assay": "Cytotoxicity against human HL-60(TB) cells assessed as cell growth at 1 uM after 48 hrs by sulforhodamine B assay", "details": "HL-60, 48 h, read-out: Activity", "outline": "as §2"}, "HCC 2998": {"system": "HCC 2998", "assay": "Cytotoxicity against human HCC2998 cells assessed as cell growth at 10 '-5 M after 48 hrs by sulforhodamine B assay", "details": "HCC 2998, 48 h, read-out: Activity", "outline": "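Primary one-dose screen across the NCI 60-line panel at 10 µM. Cells were grown in RPMI 1640 with 5% FBS and 2 mM L-glutamine and held 24 h before drug. Drug was diluted from a DMSO concentrate. Exposure was 48 h at 37 °C, 5% CO2. Cells were fixed with TCA and stained with SRB, with absorbance read at 515 nm. Percent growth was calculated against time-zero and untreated control.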"}, "SK-MEL-5": {"system": "SK-MEL-5", "assay": "Growth inhibition of human SK-MEL-5 cells after 48 hrs by sulforhodamine B assay", "details": "SK-MEL-5, 48 h", "outline": "(§3)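 Adherent NCI-60 lines were grown in RPMI 1640 with 5% FBS and 2 mM L-glutamine, plated at 5000–40,000 cells/well and preincubated 24 h. They were then exposed to five concentrations (0.01–100 µM, from a DMSO stock) for 48 h at 37 °C, 5% CO2. Cells were fixed with cold TCA (10% final, 60 min, 4 °C) and stained with 0.4% SRB. Dye was solubilized in 10 mM Tris base and A515 read. GI50 was derived from time-zero, control and treated absorbances.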"}, "DU-145": {"system": "DU-145", "assay": "Cytotoxicity against human DU145 cells assessed as cell growth at 0.1 uM after 48 hrs by sulforhodamine B assay", "details": "DU-145, 48 h, read-out: Activity", "outline": "as §1"}, "MDA-MB-468": {"system": "MDA-MB-468", "assay": "Growth inhibition of human MDA-MB-468 cells after 48 hrs by sulforhodamine B assay", "details": "MDA-MB-468, 48 h; for CC50: read-out: LC50 (the source's name)", "outline": "as §3"}, "U-251": {"system": "U-251", "assay": "Cytotoxicity against human U251 cells assessed as cell growth at 0.1 uM after 48 hrs by sulforhodamine B assay", "details": "U-251, 48 h, read-out: Activity"}}, "data": [{"compound": "Cc1ccc2nc(Nc3c(C)cccc3C)sc2c1", "values": [{"measurement": "growth at 10 µM", "setting": "NCI-H522", "result": 28, "unit": "%"}, {"measurement": "Activity", "setting": "CCRF-CEM", "result": 94, "unit": "%"}, {"measurement": "growth at 0.01 µM", "setting": "SK-MEL-28", "result": 94, "unit": "%"}, {"measurement": "growth at 100 µM", "setting": "A549", "result": 69, "unit": "%"}, {"measurement": "growth at 10 µM", "setting": "NCI-H23", "result": 57.5, "unit": "%"}, {"measurement": "growth at 0.1 µM", "setting": "OVCAR-5", "result": 106, "unit": "%"}, {"measurement": "growth at 10 µM", "setting": "MDA-MB-231", "result": 47, "unit": "%"}, {"measurement": "growth at 1 µM", "setting": "SW-620", "result": 49, "unit": "%"}, {"measurement": "growth at 0.01 µM", "setting": "MCF7", "result": 90, "unit": "%"}, {"measurement": "growth at 0.1 µM", "setting": "HL-60(TB) [1]", "result": 106, "unit": "%"}, {"measurement": "growth at 1 µM", "setting": "SF-295", "result": 44, "unit": "%"}, {"measurement": "growth at 10 µM", "setting": "OVCAR-4", "result": 63, "unit": "%"}, {"measurement": "growth at 0.1 µM", "setting": "HT-29", "result": 92, "unit": "%"}, {"measurement": "growth at 0.01 µM", "setting": "SNB-19", "result": 94, "unit": "%"}, {"measurement": "growth at 0.01 µM", "setting": "SR", "result": 98, "unit": "%"}, {"measurement": "growth at 0.01 µM", "setting": "MDA-MB-435", "result": 95, "unit": "%"}, {"measurement": "growth at 10 µM", "setting": "COLO 205", "result": 49, "unit": "%"}, {"measurement": "growth at 1 µM", "setting": "HL-60(TB) [2]", "result": 56, "unit": "%"}, {"measurement": "growth at 10 µM", "setting": "HCC 2998", "result": 54.1, "unit": "%"}, {"measurement": "LC50", "setting": "SK-MEL-5", "result": "> 100000", "unit": "nM"}, {"measurement": "TGI", "setting": "SK-MEL-5", "result": "> 100000", "unit": "nM"}, {"measurement": "growth at 0.1 µM", "setting": "DU-145", "result": 102, "unit": "%"}, {"measurement": "GI50", "setting": "MDA-MB-468", "result": 330, "unit": "nM"}, {"measurement": "TGI", "setting": "MDA-MB-468", "result": "> 100000", "unit": "nM"}, {"measurement": "CC50", "setting": "MDA-MB-468", "result": "> 100000", "unit": "nM"}, {"measurement": "growth at 0.1 µM", "setting": "U-251", "result": 105, "unit": "%"}]}, {"compound": "Clc1cccc(Cl)c1Nc1nc2cccc(Cl)c2s1", "values": [{"measurement": "growth at 10 µM", "setting": "NCI-H522", "result": -71, "unit": "%"}, {"measurement": "Activity", "setting": "CCRF-CEM", "result": 96, "unit": "%"}, {"measurement": "growth at 0.01 µM", "setting": "SK-MEL-28", "result": 93, "unit": "%"}, {"measurement": "growth at 100 µM", "setting": "A549", "result": -55, "unit": "%"}, {"measurement": "growth at 10 µM", "setting": "NCI-H23", "result": -10.5, "unit": "%"}, {"measurement": "growth at 0.1 µM", "setting": "OVCAR-5", "result": 92, "unit": "%"}, {"measurement": "growth at 10 µM", "setting": "MDA-MB-231", "result": -66.8, "unit": "%"}, {"measurement": "growth at 1 µM", "setting": "SW-620", "result": 69, "unit": "%"}, {"measurement": "growth at 0.01 µM", "setting": "MCF7", "result": 90, "unit": "%"}, {"measurement": "growth at 0.1 µM", "setting": "HL-60(TB) [1]", "result": 103, "unit": "%"}, {"measurement": "growth at 1 µM", "setting": "SF-295", "result": 33, "unit": "%"}, {"measurement": "growth at 10 µM", "setting": "OVCAR-4", "result": 6.72, "unit": "%"}, {"measurement": "growth at 0.1 µM", "setting": "HT-29", "result": 96, "unit": "%"}, {"measurement": "growth at 0.01 µM", "setting": "SNB-19", "result": 91, "unit": "%"}, {"measurement": "growth at 0.01 µM", "setting": "SR", "result": 100, "unit": "%"}, {"measurement": "growth at 0.01 µM", "setting": "MDA-MB-435", "result": 96, "unit": "%"}, {"measurement": "growth at 10 µM", "setting": "COLO 205", "result": -91, "unit": "%"}, {"measurement": "growth at 1 µM", "setting": "HL-60(TB) [2]", "result": 63, "unit": "%"}, {"measurement": "growth at 10 µM", "setting": "HCC 2998", "result": -26.1, "unit": "%"}, {"measurement": "GI50", "setting": "SK-MEL-5", "result": 1000, "unit": "nM"}, {"measurement": "LC50", "setting": "SK-MEL-5", "result": 4930, "unit": "nM"}, {"measurement": "TGI", "setting": "SK-MEL-5", "result": 2220, "unit": "nM"}, {"measurement": "growth at 0.1 µM", "setting": "DU-145", "result": 102, "unit": "%"}, {"measurement": "GI50", "setting": "MDA-MB-468", "result": 343, "unit": "nM"}, {"measurement": "TGI", "setting": "MDA-MB-468", "result": 1740, "unit": "nM"}, {"measurement": "CC50", "setting": "MDA-MB-468", "result": 5790, "unit": "nM"}, {"measurement": "growth at 0.1 µM", "setting": "U-251", "result": 98, "unit": "%"}]}]}
